Reference: ChEMBL document CHEMBL2169850, “3,6-bis(3-alkylguanidino)acridines as DNA-intercalating antitumor agents” (Eur J Med Chem, 2012)
Calls of active or inactive are those of the source. The calls are words filed in the database; no cut-off is given here.

Key:
Nucleic Acid [1] = assay: Binding affinity to Escherichia coli pUC19 DNA assessed as reduction in DNA mobility to 5 to 80 uM by EMSA; assay type: nucleic-acid assay
In short: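 Supercoiled pUC19 plasmid incubated with compound at 5, 20, 40, 60 or 80 µM. Native agarose gel electrophoresis run with no ethidium bromide in the gel; band mobility was then read.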

Nucleic Acid [2] = assay: Binding affinity to calf thymus DNA assessed as melting temperature at 12.4 uM by thermal denaturation study; assay type: nucleic-acid assay; details: Bos taurus
Nucleic Acid [3] = assay: Binding affinity to calf thymus DNA increase in DNA viscosity at 12 to 60 uM by viscosimetric titration assay; assay type: nucleic-acid assay; details: Bos taurus
In short: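 Relative viscosity of ctDNA (3.11 × 10^-8 M) with compound at 12–60 × 10^-6 M was measured by automated microviscometry in a 1.6 mm capillary at 25 °C, in 10 mM Tris, pH 7.4. Solution density was also measured.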

[4] = biological target: T1, DNA topoisomerase 1 (Homo sapiens) (UniProt P11387); assay: Inhibition of human topoisomerase 1 assessed as reduction in pBR322 DNA relaxation of relaxation at 5 uM by DNA unwinding assay
T1 sequence (whole entry): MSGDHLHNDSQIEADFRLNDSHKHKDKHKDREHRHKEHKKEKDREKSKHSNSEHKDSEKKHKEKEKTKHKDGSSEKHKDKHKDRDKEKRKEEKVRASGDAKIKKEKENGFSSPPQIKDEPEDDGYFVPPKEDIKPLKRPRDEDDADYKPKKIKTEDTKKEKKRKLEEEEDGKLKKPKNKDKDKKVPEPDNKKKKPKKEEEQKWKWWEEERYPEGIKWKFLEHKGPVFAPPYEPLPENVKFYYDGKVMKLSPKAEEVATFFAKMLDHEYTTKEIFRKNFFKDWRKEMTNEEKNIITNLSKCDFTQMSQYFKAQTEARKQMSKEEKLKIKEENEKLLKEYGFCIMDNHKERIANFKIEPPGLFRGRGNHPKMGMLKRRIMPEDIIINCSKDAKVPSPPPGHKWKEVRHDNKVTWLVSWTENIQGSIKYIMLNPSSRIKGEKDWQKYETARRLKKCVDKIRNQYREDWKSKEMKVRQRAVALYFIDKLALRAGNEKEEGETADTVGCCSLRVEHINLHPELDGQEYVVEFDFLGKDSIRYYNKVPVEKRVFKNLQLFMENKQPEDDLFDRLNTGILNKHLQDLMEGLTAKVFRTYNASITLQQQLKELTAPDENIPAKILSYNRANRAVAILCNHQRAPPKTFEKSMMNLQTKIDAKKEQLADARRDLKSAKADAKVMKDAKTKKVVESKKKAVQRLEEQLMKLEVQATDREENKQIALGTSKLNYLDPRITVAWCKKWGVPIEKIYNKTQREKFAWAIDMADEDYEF

[5] = biological target: T1, DNA topoisomerase 1 (Homo sapiens); assay: Inhibition of human topoisomerase 1 assessed as reduction in pBR322 DNA relaxation of relaxation at 60 uM by DNA unwinding assay
Nucleic Acid [6] = assay: Binding affinity to calf thymus DNA at 6.5 uM by CD spectroscopy; assay type: nucleic-acid assay; details: Bos taurus
In short: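 CD spectra were recorded in 1 mm quartz cuvettes in 0.01 M Tris, pH 7.4, with 6.52 µM compound and ctDNA. Each spectrum is the mean of three scans after buffer background subtraction.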

Nucleic Acid [7] = assay: Binding affinity to calf thymus DNA by spectrofluorimetric titration assay; assay type: nucleic-acid assay; details: Bos taurus
In short: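 Fluorescence titration at 25 °C in 0.01 M Tris, pH 7.4. Compound (9.58 × 10^-6 M) was titrated with ctDNA from 0 to 2.57 × 10^-4 M bp, excited at 384 nm, and emission recorded from 400 to 600 nm. K and n were obtained from McGhee–von Hippel fits of Scatchard data.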

Nucleic Acid [8] = assay: Binding affinity to calf thymus DNA assessed as hypochromacity at 12.8 uM by UV-visible absorption spectroscopy; details: Bos taurus
HL-60 [9] = assay: Antiproliferative activity against human HL60 cells assessed as cell number at 25 uM incubated for 24 hrs by Coulter counting method; assay type: functional
In short: (§1)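 HL-60 cells in RPMI with 10% heat-inactivated FCS, antibiotics and amphotericin, 37 °C, 5% CO2, seeded in 60 mm dishes. Compound added at 5, 15 or 25 µM for 24, 48 or 72 h. Absolute cell counts taken by Coulter counter and expressed as percentage of untreated control. Mean ± SD of at least three independent experiments; one-way ANOVA with Tukey test, p < 0.05.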

HL-60 [10] = assay: Induction of apoptosis in human HL60 cells at 5 to 25 uM incubated for 48 hrs by AnnexinV/propidium iodide staining method; assay type: functional, cell-based
In short: (§2)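 HL-60 cells (1.5 × 10^5) were treated at 5–25 µM for 24, 48 or 72 h and harvested. They were stained with Annexin V-FITC for 10 min in HEPES/CaCl2/NaCl binding buffer, washed, briefly stained with PI (1 mg/mL) and analysed by flow cytometry for apoptosis and necrosis. Mean ± SD, n ≥ 3.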

HL-60 [11] = assay: Drug uptake in human HL60 cells with necrotic morphology at 50 uM incubated for 18 hrs by fluorescence microscopy; assay type: ADME, cell-based; details: hl-60, 18 h
In short: (§3)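 HL-60 cells were treated with 50 µM compound for 18 h, washed with PBS, resuspended in HBSS and mounted as native slides. Cells were imaged by inverted fluorescence microscopy at 40×, with excitation 360/40 and emission 470/40. The fluorescence channel was merged with brightfield images.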

HL-60 [12] = assay: Antiproliferative activity against human HL60 cells assessed as cell number at 25 uM incubated for 72 hrs by Coulter counting method; assay type: functional; in short: as §1
HL-60 [13] = assay: Antiproliferative activity against human HL60 cells assessed as cell number at 5 uM incubated for 24 hrs by Coulter counting method; assay type: functional; in short: as §1
HL-60 [14] = assay: Antiproliferative activity against human HL60 cells assessed as cell number at 5 uM incubated for 48 hrs by Coulter counting method; assay type: functional; in short: as §1
HL-60 [15] = assay: Drug uptake in human HL60 cells with normal morphology at 50 uM incubated for 18 hrs by fluorescence microscopy; assay type: ADME, cell-based; details: hl-60, 18 h; in short: as §3
HL-60 [16] = assay: Induction of apoptosis in human HL60 cells at 5 to 25 uM incubated for 72 hrs by AnnexinV/propidium iodide staining method; assay type: functional, cell-based; in short: as §2
HL-60 [17] = assay: Induction of caspase-3 activation in human HL60 cells at 25 uM incubated for 72 hrs by FACS assay; assay type: functional
In short: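 HL-60 cells were treated for 72 h, washed in cold PBS, fixed and permeabilized for 20 min on ice. They were incubated with a FITC anti-active caspase-3 antibody for 30 min at RT and analysed by flow cytometry. Results are the percentage of positively stained cells; mean ± SD, n ≥ 3.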

HL-60 [18] = assay: Induction of necrosis in human HL60 cells at 5 to 25 uM incubated for 48 hrs by AnnexinV/propidium iodide staining method; assay type: functional, cell-based
In short: (§4)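 HL-60 cells (1.5 × 10^5) were exposed to compound, then stained 10 min with Annexin V-FITC in HEPES/CaCl2/NaCl binding buffer. Cells were washed, briefly stained with propidium iodide and analysed by flow cytometry for apoptotic and necrotic fractions. Mean ± SD of at least three independent experiments.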

HL-60 [19] = assay: Induction of caspase-3 activation in human HL60 cells at 5 to 25 uM incubated for 24 to 72 hrs by FACS assay; assay type: functional, cell-based
In short: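 HL-60 cells (RPMI with 10% heat-inactivated FCS, 37 °C, 5% CO2) were seeded in dishes and treated 24, 48 or 72 h. Cells were fixed and permeabilized 20 min on ice, then stained 30 min at RT with FITC anti-active caspase-3 antibody. Read-out was the percentage of positive cells by flow cytometry. Mean ± SD of at least three independent experiments; ANOVA with Tukey.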

HL-60 [20] = assay: Induction of necrosis in human HL60 cells at 5 to 25 uM incubated for 24 hrs by AnnexinV/propidium iodide staining method; assay type: functional, cell-based; in short: as §4
HL-60 [21] = assay: Antiproliferative activity against human HL60 cells assessed as cell number at 15 uM incubated for 48 hrs by Coulter counting method; assay type: functional; in short: as §1
HL-60 [22] = assay: Antiproliferative activity against human HL60 cells assessed as cell number at 15 uM incubated for 72 hrs by Coulter counting method; assay type: functional; in short: as §1
HL-60 [23] = assay: Antiproliferative activity against human HL60 cells assessed as cell number at 25 uM incubated for 48 hrs by Coulter counting method; assay type: functional; in short: as §1
HL-60 [24] = assay: Antiproliferative activity against human HL60 cells assessed as cell number at 5 uM incubated for 72 hrs by Coulter counting method; assay type: functional; in short: as §1
HL-60 [25] = assay: Induction of apoptosis in human HL60 cells at 5 to 25 uM incubated for 24 hrs by AnnexinV/propidium iodide staining method; assay type: functional, cell-based; in short: as §2
HL-60 [26] = assay: Antiproliferative activity against human HL60 cells assessed as cell number at 15 uM incubated for 24 hrs by Coulter counting method; assay type: functional; in short: as §1
HL-60 [27] = assay: Induction of necrosis in human HL60 cells at 5 to 25 uM incubated for 72 hrs by AnnexinV/propidium iodide staining method; assay type: functional, cell-based; in short: as §4

CCCNC(=N)Nc1ccc2cc3ccc(NC(=N)NCCC)cc3nc2c1
Activity (Nucleic Acid [1]): Active | Tm (Nucleic Acid [2]): 85 °C | Activity (Nucleic Acid [3]): Active | Activity [4]: Active | Topoisomerase 1 inhibition (active/inactive) [5]: Active | Activity (Nucleic Acid [6]): Active | K (Nucleic Acid [7]): 5.01 ×10⁵ /M | Activity (Nucleic Acid [8]): 32%

CCCCNC(=N)Nc1ccc2cc3ccc(NC(=N)NCCCC)cc3nc2c1
Activity (Nucleic Acid [1]): Active | Tm (Nucleic Acid [2]): 86 °C | Activity (Nucleic Acid [3]): Active | Activity [4]: Active | Topoisomerase 1 inhibition (active/inactive) [5]: Active | Activity (Nucleic Acid [6]): Active | K (Nucleic Acid [7]): 4.25 ×10⁵ /M | Activity (Nucleic Acid [8]): 17%

CCCCCNC(=N)Nc1ccc2cc3ccc(NC(=N)NCCCCC)cc3nc2c1.Cl.Cl.O
Activity (Nucleic Acid [1]): inactive | Tm (Nucleic Acid [2]): 88 °C | Activity (HL-60 [9]): 78.32% | Activity (Nucleic Acid [3]): Active | Activity (HL-60 [10]): inactive | Activity [4]: Active | Drug uptake (HL-60 [11]): Active | Activity (HL-60 [12]): 48.67% | Activity (HL-60 [13]): 76.19% | Activity (HL-60 [14]): 81.9% | Drug uptake (HL-60 [15]): Active | Activity (HL-60 [16]): inactive | Activity (HL-60 [17]): 46.8% | Activity (HL-60 [18]): inactive | Activity (HL-60 [19]): inactive | Topoisomerase 1 inhibition (active/inactive) [5]: Active | Activity (HL-60 [20]): inactive | Activity (HL-60 [21]): 77.14% | Activity (HL-60 [22]): 54.4% | Activity (Nucleic Acid [6]): Active | Activity (HL-60 [23]): 67.98% | Activity (HL-60 [24]): 83.3% | K (Nucleic Acid [7]): 2.36 ×10⁵ /M | Activity (HL-60 [25]): inactive | Activity (HL-60 [26]): 75.2% | Activity (HL-60 [27]): inactive | Activity (Nucleic Acid [8]): 31%
